Results taken from ChEMBL document CHEMBL1137922, “Synthesis and activity of novel analogs of hemiasterlin as inhibitors of tubulin polymerization: modification of the A segment” (Bioorg Med Chem Lett, 2004).
pIC50: −log10 of the molar value. Activity calls are given as the source filed them. The rule behind the calls is not given here.

Experiments:
KB = experiment: Concentration required to kill human epidermoid KBV1 cell lines containing very high levels of P-glycoprotein after 3 days of continuous exposure; format: functional, cell-based; conditions: 72 h
Method in brief: (§1)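 KB-3-1, KB85 and KBV1 cells were plated at densities set to reach 60–90% confluence at analysis. Compounds were serially diluted in medium as 2× stocks and added in duplicate. After 3 days of incubation, cell survival was read by SRB assay and reported as IC50.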

Bos taurus [1] = species on record: Bos taurus; experiment: Percent inhibition of bovine microtubule-assisted protein (MAP) rich tubulin polymerisation at concentration of 0.3 uM; (result for 2); format: functional
Method in brief: (§2)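 Bovine MAP-rich tubulin (final 1.5 mg/mL) was prepared in cold PEM buffer (80 mM NaPIPES pH 6.9, 1 mM MgCl2, 1 mM EGTA) with 1 mM GTP and spun at 12,000g for 10 min at 4 C. It was added to duplicate compound wells (final 0.3 µM); controls held 0.3% DMSO. A340 was read every minute for 60 min at 24 C.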

KB 3-1 = experiment: Concentration required to kill human epidermoid KB-3-1 cell lines containing very low levels of P-glycoprotein after 3 days of continuous exposure; format: functional, cell-based; conditions: KB 3-1, 72 h; method in brief: as §1
Bos taurus [2] = species on record: Bos taurus; experiment: Percent inhibition of bovine microtubule-assisted protein (MAP) rich tubulin polymerisation at concentration of 0.3 uM; format: functional; method in brief: as §2
KB85 (Homo sapiens) = experiment: Concentration required to kill human epidermoid KB85 cell lines containing moderate levels of P-glycoprotein after 3 days of continuous exposure; conditions: KB85, 72 h
Bos taurus [3] = species on record: Bos taurus; experiment: Percent inhibition of bovine microtubule-assisted protein (MAP) rich tubulin polymerisation at concentration of 0.3 uM; Not applicable; format: functional; method in brief: as §2
Mus musculus [4] = experiment: Minimum effective dose against Lox melanoma human xenograft models in athymic mice; format: functional
Method in brief: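 Lox melanoma cells (1.5–7 × 10^6) were injected sc into athymic mice. At 80–100 mg tumour mass, animals were randomised into groups of 5 or 10 and dosed iv in saline. Tumour length and width were measured weekly, with mass = (L·W²)/2. Relative tumour growth and %T/C were calculated.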

Mus musculus [5] = experiment: Minimum tolerated dose against Lox melanoma human xenograft models in athymic mice; format: functional
Mus musculus [6] = species on record: Mus musculus; experiment: Effect at 1.6 mpk against DLD1 cell line expressing P-glycoprotein transporter in athymic mice; Active; format: functional, organism-based; conditions: DLD-1
Mus musculus [7] = species on record: Mus musculus; experiment: Effect at 1.6 mpk against MX1W cell line expressing P-glycoprotein transporter in athymic mice; Active; format: functional, organism-based
Mus musculus [8] = species on record: Mus musculus; experiment: Effect at 1.6 mpk against HCT-15 cell line expressing P-glycoprotein transporter in athymic mice; Active; format: functional, organism-based
Mus musculus [9] = species on record: Mus musculus; experiment: Effect at 1.5 mpk against DLD1 cell line expressing P-glycoprotein transporter in athymic mice; Active; format: functional, organism-based; conditions: DLD-1
Mus musculus [10] = species on record: Mus musculus; experiment: Effect at 1.5 mpk against MX1W cell line expressing P-glycoprotein transporter in athymic mice; Active; format: functional, organism-based
Mus musculus [11] = species on record: Mus musculus; experiment: Effect at 1.5 mpk against HCT-15 cell line expressing P-glycoprotein transporter in athymic mice; Active; format: functional, organism-based
Mus musculus [12] = species on record: Mus musculus; experiment: Effect at 4 mpk against DLD1 cell line expressing P-glycoprotein transporter in athymic mice; Active; format: functional, organism-based; conditions: DLD-1
Mus musculus [13] = species on record: Mus musculus; experiment: Effect at 2 mpk against DLD1 cell line expressing P-glycoprotein transporter in athymic mice; Active; format: functional, organism-based; conditions: DLD-1
Mus musculus [14] = species on record: Mus musculus; experiment: Effect at 2 mpk against MX1W cell line expressing P-glycoprotein transporter in athymic mice; Active; format: functional, organism-based
Mus musculus [15] = species on record: Mus musculus; experiment: Effect at 2 mpk against HCT-15 cell line expressing P-glycoprotein transporter in athymic mice; Active; format: functional, organism-based

`CN[C@H](C(=O)N[C@H](C(=O)N(C)[C@H](/C=C(\C)C(=O)O)C(C)C)C(C)(C)C)C(C)(C)c1cccc(-c2ccccc2)c1` showed a pIC50 (KB) of 6.83, an Inhibition (Bos taurus [1]) of 84% and a pIC50 (KB 3-1) of 8.72. For the same molecule, the Inhibition (Bos taurus [2]) was 86% and the pIC50 (KB85 (Homo sapiens)) was 8.27.
`CN[C@H](C(=O)N[C@H](C(=O)N(C)[C@H](/C=C(\C)C(=O)O)C(C)C)C(C)(C)C)C(C)(C)c1cc(F)cc(F)c1` was tested, and the pIC50 (KB) was 6.34, the Inhibition (Bos taurus [1]) was 84% and the pIC50 (KB 3-1) was 8.21. The Inhibition (Bos taurus [2]) was 90% and the pIC50 (KB85 (Homo sapiens)) was 7.79.
For `CN[C@H](C(=O)N[C@H](C(=O)N(C)[C@H](/C=C(\C)C(=O)O)C(C)C)C(C)(C)C)C(C)(C)c1cn(C)c2ccccc12` [HEMIASTERLIN], the pIC50 (KB) was 7.12, the inhibition (Bos taurus [3]) was “inactive” and the pIC50 (KB 3-1) was 9.52. It also gave a pIC50 (KB85 (Homo sapiens)) of 9.00.
For `CN[C@H](C(=O)N[C@H](C(=O)N(C)[C@H](/C=C(\C)C(=O)O)C(C)C)C(C)(C)C)C(C)(C)c1ccsc1`, the pIC50 (KB) was 6.14, the Inhibition (Bos taurus [1]) was 96% and the pIC50 (KB 3-1) was 8.68. For the same molecule, the Inhibition (Bos taurus [2]) was 88% and the pIC50 (KB85 (Homo sapiens)) was 8.18.
`C=Cc1cccc(C(C)(C)[C@H](NC)C(=O)N[C@H](C(=O)N(C)[C@H](/C=C(\C)C(=O)O)C(C)C)C(C)(C)C)c1` gave a pIC50 (KB) of 6.89, an Inhibition (Bos taurus [1]) of 90% and a pIC50 (KB 3-1) of 9.07. For the same molecule, the Inhibition (Bos taurus [2]) was 88% and the pIC50 (KB85 (Homo sapiens)) was 8.70.
`CN[C@H](C(=O)N[C@H](C(=O)N(C)[C@H](/C=C(\C)C(=O)O)C(C)C)C(C)(C)C)C(C)(C)c1cccc(C(F)(F)F)c1` was tested, and the pIC50 (KB) was 7.37, the Inhibition (Bos taurus [1]) was 96% and the MED (Mus musculus [4]) was 1 mpk. For the same molecule, the MTD (Mus musculus [5]) was >5 mpk, the pIC50 (KB 3-1) was 9.19 and the Inhibition (Bos taurus [2]) was 98%. For the same molecule, the pIC50 (KB85 (Homo sapiens)) was 8.77.
For `CN[C@H](C(=O)N[C@H](C(=O)N(C)[C@H](/C=C(\C)C(=O)O)C(C)C)C(C)(C)C)C(C)(C)c1ccccc1` [TALTOBULIN], the pIC50 (KB) was 7.09, the Effect (Mus musculus [6]) was “Active” and the Effect (Mus musculus [7]) was “Active”. For the same molecule, the Effect (Mus musculus [8]) was “Active”, the pIC50 (KB 3-1) was 9.00 and the Inhibition (Bos taurus [2]) was 91%. It also gave a pIC50 (KB85 (Homo sapiens)) of 8.62.
`CCOC(=O)/C(C)=C/[C@H](C(C)C)N(C)C(=O)[C@@H](NC(=O)[C@@H](NC)C(C)(C)c1cccc(C)c1)C(C)(C)C` was tested, and the pIC50 (KB) was 5.62, the Inhibition (Bos taurus [1]) was 94% and the pIC50 (KB 3-1) was 7.66. It also gave an Inhibition (Bos taurus [2]) of 58% and a pIC50 (KB85 (Homo sapiens)) of 6.28.
`CN[C@H](C(=O)N[C@H](C(=O)N(C)[C@H](/C=C(\C)C(=O)O)C(C)C)C(C)(C)C)C(C)(C)c1cccc(C)c1` was tested, and the pIC50 (KB) was 7.72, the Inhibition (Bos taurus [1]) was 89% and the MED (Mus musculus [4]) was <0.1 mpk. The MTD (Mus musculus [5]) was 1.5 mpk, the Effect (Mus musculus [9]) was “Active” and the Effect (Mus musculus [10]) was “Active”. For the same molecule, the Effect (Mus musculus [11]) was “Active”, the pIC50 (KB 3-1) was 9.64 and the Inhibition (Bos taurus [2]) was 90%. The pIC50 (KB85 (Homo sapiens)) was 9.19.
Molecule `CN[C@H](C(=O)N[C@H](C(=O)N(C)[C@H](/C=C(\C)C(=O)O)C(C)C)C(C)(C)C)C(C)(C)c1cccc(Br)c1` has a pIC50 (KB) of 6.83, an Inhibition (Bos taurus [1]) of 84% and an MED (Mus musculus [4]) of 1 mpk. The MTD (Mus musculus [5]) was 4 mpk, the Effect (Mus musculus [12]) was “Active” and the pIC50 (KB 3-1) was 8.74. The Inhibition (Bos taurus [2]) was 90% and the pIC50 (KB85 (Homo sapiens)) was 8.39.
Molecule `CN[C@H](C(=O)N[C@H](C(=O)N(C)[C@H](/C=C(\C)C(=O)O)C(C)C)C(C)(C)C)C(C)(C)c1ccc(C)cc1` has a pIC50 (KB) of 7.26, an Inhibition (Bos taurus [1]) of 94% and a pIC50 (KB 3-1) of 8.82. For the same molecule, the Inhibition (Bos taurus [2]) was 95% and the pIC50 (KB85 (Homo sapiens)) was 8.59.
`CCOC(=O)/C(C)=C/[C@H](C(C)C)N(C)C(=O)[C@@H](NC(=O)[C@@H](NC)C(C)(C)c1ccc(C)c(C)c1)C(C)(C)C` gave a pIC50 (KB) of 6.72, an Inhibition (Bos taurus [1]) of 92% and an MED (Mus musculus [4]) of 0.5 mpk. For the same molecule, the MTD (Mus musculus [5]) was >2 mpk, the Effect (Mus musculus [13]) was “Active” and the Effect (Mus musculus [14]) was “Active”. The Effect (Mus musculus [15]) was “Active”, the pIC50 (KB 3-1) was 8.04 and the Inhibition (Bos taurus [2]) was 49%. It also gave a pIC50 (KB85 (Homo sapiens)) of 7.62.
